Data on seven compounds can be found in ChEMBL document CHEMBL4414599, “Selective Phenylimidazole-Based Inhibitors of the Mycobacterium tuberculosis Proteasome” (J Med Chem, 2019).

Bounds are passed on as bounds.

A short description of data set [1]: Solubility of the compound. The format is physicochemical.
In data set [2] the target is T1, Proteasome subunit beta type-8 (Homo sapiens, UniProt P28062).
T1 sequence (P28062 whole entry): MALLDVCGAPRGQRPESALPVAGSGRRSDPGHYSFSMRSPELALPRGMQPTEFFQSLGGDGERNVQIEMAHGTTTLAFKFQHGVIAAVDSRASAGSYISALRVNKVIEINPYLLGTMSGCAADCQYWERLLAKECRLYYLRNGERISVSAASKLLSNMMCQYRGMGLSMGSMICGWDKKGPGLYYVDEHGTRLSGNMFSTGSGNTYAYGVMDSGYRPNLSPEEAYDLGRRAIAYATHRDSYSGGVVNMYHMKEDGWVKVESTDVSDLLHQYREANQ
The experiment in a line: Inhibition of human 20S proteasome subunit beta-5i using Ac-ANW-AMC as substrate and measured every 30 secs for 30 mins by microtiter plate assay. As to conditions: for inhibition (INH): human, 0.5 h. In a few lines:
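Human immunoproteasome (i-20S) run in HEPES pH 7.5 buffer with EDTA and BSA, substrate Ac-ANW-AMC at 15 µM, 25 °C. Inhibitor given as a three-fold dilution series, DMSO under 0.5% final. Fluorescence 340/460 nm followed every 30 s for 30 min. IC50 fitted from rates against log inhibitor concentration; triplicate, at least three independent experiments.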

For data set [3], the target named is T2, Proteasome Macropain subunit MB1 (Homo sapiens, UniProt P28074).
T2 sequence (P28074 whole entry): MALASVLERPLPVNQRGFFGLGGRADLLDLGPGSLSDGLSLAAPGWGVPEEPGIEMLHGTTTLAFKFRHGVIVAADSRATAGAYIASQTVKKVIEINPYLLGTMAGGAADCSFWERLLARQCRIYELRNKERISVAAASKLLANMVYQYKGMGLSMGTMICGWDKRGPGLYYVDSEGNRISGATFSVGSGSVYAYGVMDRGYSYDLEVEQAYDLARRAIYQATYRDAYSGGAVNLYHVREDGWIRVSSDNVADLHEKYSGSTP
The experiment in a line: Inhibition of human 20S proteasome beta-5c subunit using Suc-LLVY-AMC as substrate and measured every 30 secs for 30 mins by microtiter plate assay. To be noted: for inhibition (INH): human, 0.5 h. An outline of the steps:
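Human constitutive 20S, purchased, 0.8 nM in the enzyme solution. Buffer: 20 mM HEPES pH 7.5, 0.5 mM EDTA, 0.1 mg/mL BSA, 0.02% SDS. Suc-LLVY-AMC at 25 µM final, 25 °C, three-fold inhibitor dilutions. Fluorescence 340/460 nm read every 30 s for 30 min. IC50 from a log-concentration rate fit against negative and positive controls; triplicate, at least three independent experiments.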

Regarding `Cc1cc(C(=O)N[C@@H](CC(=O)N2CCCC[C@@H]2C)C(=O)N[C@@H](C)C(=O)NCc2ccc(F)cc2F)no1`, the solubility result in data set [1] is listed as “Soluble”. In addition, the IC50 in data set [2] was 0.026 µM; in data set [3] it was 1.41 µM. Also, the “inhibition (INH)” value in data set [2] and in data set [3] was “Dose-dependent effect” in each case.
Take `COc1ccccc1CNC(=O)[C@H](C)NC(=O)[C@H](CC(=O)N1CCC[C@@H]1c1ccccc1)NC(=O)c1cc(C)on1`: the IC50 in data set [2] and in data set [3] was > 100 µM in each case. In addition, the “inhibition (INH)” value in data set [2] and in data set [3] was “Dose-dependent effect” throughout.
For `Cc1cc(C(=O)N[C@@H](CC(=O)N2CCC[C@@H]2c2ccccc2)C(=O)N[C@@H](C)C(=O)NCc2c(F)cccc2F)no1`, in data set [2], the IC50 is 20.1 µM and the “inhibition (INH)” value is recorded as “Dose-dependent effect”. For the same compound, in data set [3], the IC50 is > 100 µM and the “inhibition (INH)” value is reported as “Dose-dependent effect”.
`Cc1cc(C(=O)N[C@@H](CC(=O)N2CCC[C@@H]2c2ccccc2)C(=O)N[C@@H](C)C(=O)NCc2ccc(F)cc2F)no1`: the half-maximal inhibitory concentration (IC50) is 7.89 µM in data set [2] and > 100 µM in data set [3]. Moreover, the “inhibition (INH)” value in data set [2] and in data set [3] was “Dose-dependent effect” throughout.
In the case of `Cc1cc(C(=O)N[C@@H](CC(=O)N2CCC[C@@H]2c2ccccc2)C(=O)N[C@@H](C)c2ncc(-c3ccccc3F)[nH]2)no1`, the IC50 in data set [2] and in data set [3] was > 100 µM each time.
For the compound `Cc1cc(C(=O)N[C@@H](CC(=O)N2CCC[C@@H]2c2ccccc2)C(=O)N[C@@H](C)c2ncc(-c3ccccc3)[nH]2)no1`, the IC50 in data set [2] and in data set [3] was > 100 µM each time.
`Cc1cc(C(=O)N[C@@H](CC(=O)N2CCC[C@@H]2c2ccccc2)C(=O)N[C@@H](C)c2ncc(-c3ccc(F)cc3F)[nH]2)no1`: the IC50 in data set [2] and in data set [3] was > 100 µM throughout.
